The source of these data is ChEMBL document CHEMBL2413022, “3-Aryl-4-acyloxyethoxyfuran-2(5H)-ones as inhibitors of tyrosyl-tRNA synthetase: synthesis, molecular docking and antibacterial evaluation” (Bioorg Med Chem, 2013).

SMILES strings stand for the structures. Values after ≈ are worked out from the molar mass of the structure shown.

Assay [1] concerns Escherichia coli. In words: Antibacterial activity against Escherichia coli ATCC 35218 by MTT assay. In kind it is functional. In a few lines: (§1)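 LB medium; inoculum about 10⁵ cfu/mL added to serially diluted compound (medium-only blank) and incubated at 37 °C. Then MTT in PBS (3 mg/mL) added, 4–5 h at room temperature. Medium removed, dye extracted 8–10 h in 10% SDS with 5% isopropanol and HCl. Read OD 570 nm, control OD kept at 1.0–2.0; MIC50 taken from absorbance.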
On the technique in general: Tetrazolium assays rely on reduction of a dye to a coloured formazan, in cell work by metabolically active cells.

Assay [2] relates to Staphylococcus aureus. Nature of the assay: Antibacterial activity against Staphylococcus aureus ATCC 25923 by MTT assay. It counts as functional. In a few lines:
as §1

For assay [3], the system named is Pseudomonas aeruginosa. Nature of the assay: Antibacterial activity against Pseudomonas aeruginosa ATCC 27853 by MTT assay. In kind it is functional. In a few lines:
as §1

Assay [4] concerns Candida albicans. Nature of the assay: Antifungal activity against Candida albicans ATCC 10231 by MTT assay. In kind it is functional. An outline of the steps: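 LB medium; inoculum about 10⁵ cfu/mL with serially diluted compound (medium-only blank), incubated at 28 °C. MTT in PBS (3 mg/mL) added, 4–5 h at room temperature. Dye extracted 8–10 h in 10% SDS with 5% isopropanol and HCl. OD read at 570 nm, control OD 1.0–2.0; MIC50 from absorbance.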

A short description of assay [5]: Inhibition of Staphylococcus aureus tyrosyl-tRNA synthetase expressed in Escherichia coli using L-[ring-3,5-3H] tyrosine as substrate preincubated for 10 mins by liquid scintillation counting analysis. In a few lines:
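Enzyme purified to about 98% (SDS–PAGE). Aminoacylation at 37 °C, final 100 mM Tris/Cl pH 7.9, 50 mM KCl. TyrRS (0.2 nM) preincubated with a range of inhibitor concentrations for 10 min at room temperature, then pre-warmed mixture added. Aliquots quenched in ice-cold 7% TCA at set intervals, filtered, counted by liquid scintillation.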

For the molecule `O=C1OCC(OCCOC(=O)c2cccc(Cl)c2)=C1c1ccc(Cl)cc1`, the MIC50 came to 4.3 µg/mL (≈ 10.9 µM) in assay [1], 2 µg/mL (≈ 5.09 µM) in assay [2], 1.5 µg/mL (≈ 3.81 µM) in assay [3] and 1.2 µg/mL (≈ 3.05 µM) in assay [4]. This molecule also gave an IC50 in assay [5] of 0.9 µM.

Turning to `COc1ccccc1C(=O)OCCOC1=C(c2ccccc2)C(=O)OC1`, the MIC50 in assay [1] was > 100 µg/mL; in assay [2], > 100 µg/mL; in assay [3] it was 73.6 µg/mL (≈ 208 µM); in assay [4], > 100 µg/mL. In addition, inhibition in assay [5] was half-maximal at 64.7 µM (IC50).

Turning to `Cc1cccc(C(=O)OCCOC2=C(c3ccccc3)C(=O)OC2)c1`, the MIC50 was > 100 µg/mL in assay [1], 15.8 µg/mL (≈ 46.7 µM) in assay [2], 16.7 µg/mL (≈ 49.4 µM) in assay [3] and > 100 µg/mL in assay [4]. For the same molecule, the IC50 in assay [5] was found to be 8.1 µM.

On to `COc1ccc(CC(=O)OCCOC2=C(c3ccccc3)C(=O)OC2)cc1OC`, for which the MIC50 in assay [1] was > 100 µg/mL; in assay [2] it was > 100 µg/mL; in assay [3] it was > 100 µg/mL; in assay [4] it was 92.3 µg/mL (≈ 232 µM). In assay [5], this molecule registered an IC50 of 83.8 µM.

Broadly, the MIC50 is the lowest concentration that inhibits either 50% of growth or 50% of the strains tested, depending on the study. High values mean lower susceptibility, low ones higher susceptibility. For orientation: IC50 means the midpoint of a concentration-inhibition curve. Read a low IC50 as higher potency.
